Bridge positions count the residues as written; N and C are the ends. Square brackets hold non-standard residues; d marks the D form. Side chains are listed from the residue outwards. Peptide text beside a SMILES is read from it. I, II: the chains in the order shown. * marks the point of attachment. Ser(O-(NMe-dPhe-Ile)) = CC[C@H](C)[C@H](NC(=O)[C@@H](Cc1ccccc1)NC)C(=O)OC[C@H](N)C(=O)*; d(aIle) = CC[C@H](C)[C@@H](N)C(=O)O; dNMeF = CN[C@H](Cc1ccccc1)C(=O)O; Chg = N[C@H](C(=O)O)C1CCCCC1 Bounds are passed on as bounds.

By MIC is commonly meant the smallest concentration in the dilution series that meets the test's criterion for growth inhibition.

For data set [1], the system named is Enterococcus faecalis. Nature of the data set: Antibiotic activity against vancomycin-resistant Enterococcus faecalis ATCC 51299 assessed as inhibition of bacterial growth incubated for 16 hrs in presence of 0.002% polysorbate 80. The data set is classed as functional.
The subject of data set [2] is Staphylococcus epidermidis. The data set can be described thus: Antibiotic activity against Staphylococcus epidermidis ATCC 14990 assessed as inhibition of bacterial growth incubated for 16 hrs in presence of 0.002% polysorbate 80. The data set is classed as functional. An outline of the steps: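 Broth microdilution in media containing 0.002% polysorbate 80. Overnight cultures were grown at 37 °C with shaking in Mueller-Hinton broth. Inoculum was set from background-corrected OD600 to about 5 × 10^5 CFU/mL final. Plates were incubated 16 h at 37 °C and OD600 was read. MIC is the lowest concentration with no growth. Run in quadruplicate technical replicates.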

Data set [3] concerns Bacillus subtilis. The data set can be described thus: Antibiotic activity against Bacillus subtilis ATCC 6051 assessed as inhibition of bacterial growth incubated for 16 hrs in presence of 0.002% polysorbate 80. The format is functional. An outline of the steps:
(§1)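 Broth microdilution in media containing 0.002% polysorbate 80. Overnight cultures were grown at 37 °C with shaking in Mueller-Hinton broth. Inoculum was set from background-corrected OD600 to about 5 × 10^5 CFU/mL final. 2-fold dilutions gave final 8 to 0.0078 μg/mL from a DMSO stock. Plates were incubated 16 h at 37 °C and OD600 was read. MIC is the lowest concentration with no growth. Run in quadruplicate technical replicates.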

Data set [4] deals with Staphylococcus aureus. The data set can be described thus: Antibiotic activity against methicillin-resistant Staphylococcus aureus ATCC 700698 assessed as inhibition of bacterial growth incubated for 16 hrs in presence of 0.002% polysorbate 80. The data set is classed as functional. An outline of the steps:
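Overnight culture from glycerol stock in brain heart infusion broth at 37 °C with shaking; all media contain 0.002% polysorbate 80. DMSO stock (1 mg/mL) diluted in medium; 2-fold series, final 8–0.0078 μg/mL; inoculum ~5 × 10^5 CFU/mL (OD600-normalised).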

The subject of data set [5] is Escherichia coli. Nature of the data set: Antibiotic activity against Escherichia coli ATCC 10798 assessed as inhibition of bacterial growth incubated for 16 hrs in presence of 0.002% polysorbate 80. The data set is classed as functional. An outline of the steps: as §1
In data set [6] the test system is Staphylococcus aureus. Nature of the data set: Antibiotic activity against methicillin-sensitive Staphylococcus aureus ATCC 29213 assessed as inhibition of bacterial growth incubated for 16 hrs in presence of 0.002% polysorbate 80. The data set is classed as functional. An outline of the steps:
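Overnight culture from glycerol stock in Mueller-Hinton broth at 37 °C with shaking; all media contain 0.002% polysorbate 80. DMSO stock (1 mg/mL) diluted in medium; 2-fold series, final 8–0.0078 μg/mL; inoculum ~5 × 10^5 CFU/mL (OD600-normalised).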

Data set [7] deals with HeLa. The data set can be described thus: Cytotoxicity against human HeLa cells at 50 uM by promega cytotox-glo assay. The data set is classed as toxicity, cell-based. An outline of the steps:
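HeLa cells were exposed to compound at concentrations up to 50 μM. Cytotoxicity was read with the Cytotox-Glo luminescent assay.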

Data set [8] is described as follows: Solubility in PBS buffer at pH 7.4 at 0.5 mg/ml by HPLC analysis. The format is physicochemical.
The test system of data set [9] is Erythrocyte. Nature of the data set: Hemolytic activity in human Red blood cell at 25 microg/ml in absence of polysorbate 80. The data set is classed as toxicity, cell-based. The settings on record: dose 25 µg/ml. An outline of the steps: (§2)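 Human red blood cells were tested with and without 0.002% polysorbate 80. Triton X-100 served as the 100% lysis control and water (vehicle) as the 0% lysis control. 1.25 μM melittin was an added positive control.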

Data set [10] in a line: Hemolytic activity in human Red blood cell assessed as hemolysis at 100 microg/ml in presence of 0.002% polysorbate 80 relative to control. The data set is classed as toxicity, cell-based, Erythrocyte. The settings on record: red blood cells (erythrocytes), at 100 µg/mL, read-out: Activity. An outline of the steps: as §2

With `CC[C@H](C)[C@H](NC(=O)[C@@H](Cc1ccccc1)NC)C(=O)N[C@@H](CO)C(=O)N[C@H](CCC(N)=O)C(=O)N[C@@H](C(=O)N[C@H](C(=O)OC[C@H](N)C(=O)N[C@H]1C(=O)N[C@@H](C)C(=O)N[C@@H](C[C@H]2CNC(=N)N2)C(=O)N[C@@H]([C@@H](C)CC)C(=O)O[C@H]1C)[C@@H](C)CC)[C@@H](C)CC`, the MIC was 0.5 µg/mL in data set [1]; 0.25 µg/mL in data set [2]; 0.062 µg/mL in data set [3]; 0.5 µg/mL in [4]; above 8 µg/mL in data set [5]; 0.5 µg/mL in data set [6].
In the case of `CC[C@H](C)[C@H](NC(=O)[C@@H](Cc1ccccc1)NC)C(=O)N[C@@H](CO)C(=O)N[C@H](CCCNC(=N)N)C(=O)N[C@@H](C(=O)N[C@H](C(=O)N[C@@H](CO)C(=O)N[C@H]1C(=O)N[C@@H](C)C(=O)N[C@@H](C2CCCCC2)C(=O)N[C@@H]([C@@H](C)CC)C(=O)O[C@H]1C)[C@@H](C)CC)[C@@H](C)CC`, the Activity entry in data set [7] is “Toxic”. Besides, the MIC in data set [2] was found to be 0.125 µg/mL. The solubility entry in data set [8] is “Insoluble”.
As to `CC[C@H](C)[C@H](NC(=O)[C@@H](Cc1ccccc1)NC)C(=O)N[C@@H](CO)C(=O)N[C@H](CCCNC(=N)N)C(=O)N[C@@H](C(=O)N[C@H](C(=O)N[C@@H](CO)C(=O)N[C@H]1C(=O)N[C@@H](C)C(=O)N[C@@H](CC(C)C)C(=O)N[C@@H]([C@@H](C)CC)C(=O)O[C@H]1C)[C@@H](C)CC)[C@@H](C)CC`, in data set [6], the minimal inhibitory concentration (MIC) was 0.25 µg/mL.
Take `CC[C@H](C)[C@H](NC(=O)[C@@H](Cc1ccccc1)NC)C(=O)OC[C@H](N)C(=O)N[C@H](CCCNC(=N)N)C(=O)N[C@@H](C(=O)N[C@H](C(=O)OC[C@H](N)C(=O)N[C@H]1C(=O)N[C@@H](C)C(=O)N[C@@H](CC(C)C)C(=O)N[C@@H]([C@@H](C)CC)C(=O)O[C@H]1C)[C@@H](C)CC)[C@@H](C)CC` (H-S([Ile-d(aIle)-dR-Ser(O-(NMe-dPhe-Ile))])[dT]ALI; ester 2-C): the MIC in data set [3] amounted to 0.016 µg/mL; in data set [4], 1 µg/mL.
As to `CC[C@H](C)[C@H](NC(=O)[C@@H](Cc1ccccc1)NC)C(=O)OC[C@H](N)C(=O)N[C@H](CCCNC(=N)N)C(=O)N[C@@H](C(=O)N[C@H](C(=O)OC[C@H](N)C(=O)N[C@H]1C(=O)N[C@@H](C)C(=O)N[C@@H](C2CCCCC2)C(=O)N[C@@H]([C@@H](C)CC)C(=O)O[C@H]1C)[C@@H](C)CC)[C@@H](C)CC` (H-S([Ile-d(aIle)-dR-Ser(O-(NMe-dPhe-Ile))])[dT]A[Chg]I; ester 2-C), the Activity result in data set [9] is on record as “Non-Toxic”; in data set [7] it was “Toxic”. Besides, the results for the MIC in data set [1], in data set [3] and in data set [4] were 1 µg/mL, 0.125 µg/mL and 1 µg/mL, respectively. Besides, the hemolysis at 100 microg/ml in data set [10] is 0%. The solubility entry in data set [8] is given as “Insoluble”.
`CC[C@H](C)[C@H](NC(=O)[C@H](NC(=O)[C@@H](CCCNC(=N)N)NC(=O)[C@@H](N)COC(=O)[C@@H](NC(=O)[C@@H](Cc1ccccc1)NC)[C@@H](C)CC)[C@@H](C)CC)C(=O)N[C@@H](CO)C(=O)N[C@H]1C(=O)N[C@@H](C)C(=O)N[C@@H](CC(C)C)C(=O)N[C@@H]([C@@H](C)CC)C(=O)O[C@H]1C` (H-S([Ile-dNMeF])[dR][d(aIle)]IS[dT]ALI; ester 6-C): the values for the MIC in data set [2], in data set [3] and in data set [4] were 0.031 µg/mL, 0.008 µg/mL and 0.5 µg/mL, respectively.
Regarding `CC[C@H](C)[C@H](NC(=O)[C@H](NC(=O)[C@@H](CCCNC(=N)N)NC(=O)[C@@H](N)COC(=O)[C@@H](NC(=O)[C@@H](Cc1ccccc1)NC)[C@@H](C)CC)[C@@H](C)CC)C(=O)N[C@@H](CO)C(=O)N[C@H]1C(=O)N[C@@H](C)C(=O)N[C@@H](C2CCCCC2)C(=O)N[C@@H]([C@@H](C)CC)C(=O)O[C@H]1C` (H-S([Ile-dNMeF])[dR][d(aIle)]IS[dT]A[Chg]I; ester 6-C), the Activity entry is reported as “Non-Toxic” in [9] and “Toxic” in data set [7]. In addition, the MIC in data set [1] amounted to 1 µg/mL. In addition, the hemolysis at 100 microg/ml in [10] came out at 0%. Also, the solubility entry in data set [8] is “Insoluble”.
With `CC[C@H](C)[C@H](NC(=O)[C@@H](Cc1ccccc1)NC)C(=O)N[C@@H](CO)C(=O)N[C@H](CCCNC(=N)N)C(=O)N[C@@H](C(=O)N[C@H](C(=O)OC[C@H](N)C(=O)N[C@H]1C(=O)N[C@@H](C)C(=O)N[C@@H](CC(C)C)C(=O)N[C@@H]([C@@H](C)CC)C(=O)O[C@H]1C)[C@@H](C)CC)[C@@H](C)CC` (I: H-[dNMeF]IS[dR][d(aIle)]I / II: H-S[dT]ALI; ester I:C-II:1, II:2-II:C), the MIC turned out to be 1 µg/mL in [1], 0.016 µg/mL in [2] and 0.125 µg/mL in data set [6].
As for `CC[C@H](C)[C@H](NC(=O)[C@@H](Cc1ccccc1)NC)C(=O)N[C@@H](CO)C(=O)N[C@H](CCCNC(=N)N)C(=O)N[C@@H](C(=O)N[C@H](C(=O)OC[C@H](N)C(=O)N[C@H]1C(=O)N[C@@H](C)C(=O)N[C@@H](C2CCCCC2)C(=O)N[C@@H]([C@@H](C)CC)C(=O)O[C@H]1C)[C@@H](C)CC)[C@@H](C)CC` (I: H-[dNMeF]IS[dR][d(aIle)]I / II: H-S[dT]A[Chg]I; ester I:C-II:1, II:2-II:C), the Activity result in data set [9] is recorded as “Non-Toxic”; in [7], “Toxic”. Also, the hemolysis at 100 microg/ml in data set [10] stood at 0%. Further, the MIC in [4] and in [6] was 1 µg/mL in each case. Also, in data set [8], the solubility entry was “Insoluble”.
In the case of `CN[C@H](CC(C)C)C(=O)N[C@H]1C(=O)N[C@@H](CC(N)=O)C(=O)N[C@H]2C(=O)N[C@H]3C(=O)N[C@H](C(=O)N[C@H](C(=O)O)c4cc(O)cc(O)c4-c4cc3ccc4O)[C@H](O)c3ccc(c(Cl)c3)Oc3cc2cc(c3O[C@@H]2O[C@H](CO)[C@@H](O)[C@H](O)[C@H]2O[C@H]2C[C@](C)(N)[C@H](O)[C@H](C)O2)Oc2ccc(cc2Cl)[C@H]1O` [VANCOMYCIN], the figures for the MIC in [1] and in [3] were above 8 µg/mL and 0.5 µg/mL, respectively.

(Values after ChEMBL document CHEMBL5584273, “Investigation of Isobactin Analogues of Teixobactin” (ACS Med Chem Lett, 2024).)
